Assay results reported in ChEMBL document CHEMBL1268917, “Synthesis and biological evaluation of radio-iodinated benzimidazoles as SPECT imaging agents for NR2B subtype of NMDA receptor” (Bioorg Med Chem, 2010).

Key:
Spleen [1] = experiment: Biodistribution in ddY mouse spleen assessed per gram of tissue at 14.8 kBq, iv after 60 mins; type: ADME, organism-based; conditions: in vivo, 1 h
In short: (§1)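 Radioiodinated tracer (14.8 kBq) injected via tail vein into male ddY mice (6 weeks, 30–35 g). Organs removed at set times after injection, weighed and gamma-counted; uptake expressed as % injected dose per gram tissue, mean ± SD, n = 5–6.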

Spleen [2] = experiment: Biodistribution in ddY mouse spleen assessed per gram of tissue at 14.8 kBq, iv after 180 mins; type: ADME, organism-based; conditions: in vivo, 3 h; in short: as §1
Kidney [3] = experiment: Biodistribution in ddY mouse kidney assessed per gram of tissue at 14.8 kBq, iv after 5 mins; type: ADME, organism-based; conditions: in vivo
In short: (§2)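 Killed at set times after injection; organs and blood removed, weighed, gamma counted. Data as % injected dose per gram tissue, mean SD, n = 5–6.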

Brain [4] = experiment: Biodistribution in ddY mouse brain assessed per gram of tissue at 14.8 kBq, iv after 180 mins; type: ADME, organism-based; conditions: in vivo, 3 h; in short: as §2
Stomach [5] = experiment: Biodistribution in ddY mouse stomach assessed per gram of tissue at 14.8 kBq, iv after 60 mins; type: ADME, organism-based; conditions: in vivo, 1 h; in short: as §1
Liver [6] = experiment: Biodistribution in ddY mouse liver assessed per gram of tissue at 14.8 kBq, iv after 5 mins; type: ADME, organism-based; conditions: in vivo; in short: as §2
Spleen [7] = experiment: Biodistribution in ddY mouse spleen assessed per gram of tissue at 14.8 kBq, iv after 0.5 mins; type: ADME, organism-based; conditions: in vivo; in short: as §1
Pancreas = experiment: Biodistribution in ddY mouse pancreas assessed per gram of tissue at 14.8 kBq, iv after 180 mins; type: ADME, organism-based; conditions: in vivo, 3 h; in short: as §1
Kidney [8] = experiment: Biodistribution in ddY mouse kidney assessed per gram of tissue at 14.8 kBq, iv after 0.5 mins; type: ADME, organism-based; conditions: in vivo; in short: as §2
Blood [9] = experiment: Biodistribution in ddY mouse blood assessed per gram of tissue at 14.8 kBq, iv after 5 mins; type: ADME, organism-based; conditions: in vivo; in short: as §2
Heart [10] = experiment: Biodistribution in ddY mouse heart assessed per gram of tissue at 14.8 kBq, iv after 60 mins; type: ADME, organism-based; conditions: in vivo, 1 h; in short: as §2
Liver [11] = experiment: Biodistribution in ddY mouse liver assessed per gram of tissue at 148 kBq, iv after 180 mins in presence of 200 mg/kg, iv of probenecid administered 30 mins before compound challenge (reference value: 19.13 +/- 2.09 %); conditions: in vivo, 3 h
Blood [12] = experiment: Biodistribution in ddY mouse blood assessed per gram of tissue at 14.8 kBq, iv after 360 mins; type: ADME, organism-based; conditions: in vivo, 6 h; in short: as §2
Stomach [13] = experiment: Biodistribution in ddY mouse stomach assessed per gram of tissue at 14.8 kBq, iv after 30 mins; type: ADME, organism-based; conditions: in vivo, 0.5 h; in short: as §1
Heart [14] = experiment: Biodistribution in ddY mouse heart assessed per gram of tissue at 14.8 kBq, iv after 180 mins; type: ADME, organism-based; conditions: in vivo, 3 h; in short: as §2
Blood [15] = experiment: Biodistribution in ddY mouse blood assessed per gram of tissue at 148 kBq, iv after 180 mins in presence of 50 mg/kg, iv of cyclosporin A administered 30 mins before compound challenge (reference value: 0.78 +/- 0.27 %); type: ADME, organism-based; parameters: dose 50 mg/kg, route intravenous; conditions: in vivo, 3 h
Brain [16] = experiment: Biodistribution in ddY mouse brain assessed per gram of tissue at 14.8 kBq, iv after 0.5 mins; type: ADME, organism-based; conditions: in vivo; in short: as §2
Liver [17] = experiment: Biodistribution in ddY mouse liver assessed per gram of tissue at 14.8 kBq, iv after 60 mins; type: ADME, organism-based; conditions: in vivo, 1 h; in short: as §1
Spleen [18] = experiment: Biodistribution in ddY mouse spleen assessed per gram of tissue at 14.8 kBq, iv after 360 mins; type: ADME, organism-based; conditions: in vivo, 6 h; in short: as §1
Lung = experiment: Biodistribution in ddY mouse lung assessed per gram of tissue at 14.8 kBq, iv after 30 mins; type: ADME, organism-based; conditions: in vivo, 0.5 h; in short: as §1
Kidney [19] = experiment: Biodistribution in ddY mouse kidney assessed per gram of tissue at 14.8 kBq, iv after 180 mins; type: ADME, organism-based; conditions: in vivo, 3 h; in short: as §2
Kidney [20] = experiment: Biodistribution in ddY mouse kidney assessed per gram of tissue at 14.8 kBq, iv after 30 mins; type: ADME, organism-based; conditions: in vivo, 0.5 h; in short: as §2
Brain [21] = experiment: Biodistribution in ddY mouse brain assessed per gram of tissue at 14.8 kBq, iv after 5 mins; type: ADME, organism-based; conditions: in vivo; in short: as §2
Liver [22] = experiment: Biodistribution in ddY mouse liver assessed per gram of tissue at 14.8 kBq, iv after 30 mins; type: ADME, organism-based; conditions: in vivo, 0.5 h; in short: as §2
Stomach [23] = experiment: Biodistribution in ddY mouse stomach assessed per gram of tissue at 14.8 kBq, iv after 0.5 mins; type: ADME, organism-based; conditions: in vivo; in short: as §1

## Oc1ccc2nc(CN3CCC(Cc4ccc([125I])cc4)CC3)[nH]c2c1
Spleen [1]
  Drug uptake: 4.65 % ID/g
Spleen [2]
  Drug uptake: 4.25 % ID/g
Kidney [3]
  Drug uptake: 12.2 % ID/g
Brain [4]
  Drug uptake: 0.56 % ID/g
Stomach [5]
  Drug uptake: 2.16 % ID/g
Liver [6]
  Drug uptake: 25.03 % ID/g
Spleen [7]
  Drug uptake: 0.5 % ID/g
Pancreas
  Drug uptake: 6.53 % ID/g
Kidney [8]
  Drug uptake: 5.35 % ID/g
Blood [9]
  Drug uptake: 1.15 % ID/g
Heart [10]
  Drug uptake: 1.87 % ID/g
Liver [11]
  Drug uptake: 20 % ID/g
Blood [12]
  Drug uptake: 0.28 % ID/g
Stomach [13]
  Drug uptake: 2.54 % ID/g
Heart [14]
  Drug uptake: 1.58 % ID/g
Blood [15]
  Drug uptake: 0.52 % ID/g
Brain [16]
  Drug uptake: 0.21 % ID/g
Liver [17]
  Drug uptake: 30.5 % ID/g
Spleen [18]
  Drug uptake: 3.79 % ID/g
Lung
  Drug uptake: 8.16 % ID/g
Kidney [19]
  Drug uptake: 7.74 % ID/g
Kidney [20]
  Drug uptake: 11.2 % ID/g
Brain [21]
  Drug uptake: 0.42 % ID/g
Liver [22]
  Drug uptake: 28.99 % ID/g
Stomach [23]
  Drug uptake: 0.72 % ID/g
